Laboratory results taken from paper PMC3071016 (Biochimica et biophysica acta, 2010).
Numbering of substitutions follows the chain as printed. Marks after values point to notes of the source that are not given here. Starred links: 1 amine or outer side, 2 acyl side, 3 side chain; linkers in the order of their positions; H or OH if unused. Non-standard residues stand in square brackets, D forms with d. Residues, ends and D or L forms follow the SMILES beside them. *: point of attachment. X2 = CN(C)c1ccc2c(-c3ccc(C(=O)*)cc3C(=O)[O-])c3ccc(=[N+](C)C)cc-3oc2c1; Isoquinoline5sulfonyl = O=S(=O)(c1cccc2cnccc12)*; X1 = O=C(CCCCCNCCN[*:1])[*:2]

Assays:
PKGIα [1] = molecular target: T1, PKGIα (Homo sapiens, UniProt Q13976); test: FA displacement assay; assay type: binding; details: for log IC50, PKGIα, FA (displacement): displacement of ARC-1059 (2 nM) from PKGIα (4 nM), cGMP 1 μM, logarithm of IC50
T1 sequence (Q13976 1-671): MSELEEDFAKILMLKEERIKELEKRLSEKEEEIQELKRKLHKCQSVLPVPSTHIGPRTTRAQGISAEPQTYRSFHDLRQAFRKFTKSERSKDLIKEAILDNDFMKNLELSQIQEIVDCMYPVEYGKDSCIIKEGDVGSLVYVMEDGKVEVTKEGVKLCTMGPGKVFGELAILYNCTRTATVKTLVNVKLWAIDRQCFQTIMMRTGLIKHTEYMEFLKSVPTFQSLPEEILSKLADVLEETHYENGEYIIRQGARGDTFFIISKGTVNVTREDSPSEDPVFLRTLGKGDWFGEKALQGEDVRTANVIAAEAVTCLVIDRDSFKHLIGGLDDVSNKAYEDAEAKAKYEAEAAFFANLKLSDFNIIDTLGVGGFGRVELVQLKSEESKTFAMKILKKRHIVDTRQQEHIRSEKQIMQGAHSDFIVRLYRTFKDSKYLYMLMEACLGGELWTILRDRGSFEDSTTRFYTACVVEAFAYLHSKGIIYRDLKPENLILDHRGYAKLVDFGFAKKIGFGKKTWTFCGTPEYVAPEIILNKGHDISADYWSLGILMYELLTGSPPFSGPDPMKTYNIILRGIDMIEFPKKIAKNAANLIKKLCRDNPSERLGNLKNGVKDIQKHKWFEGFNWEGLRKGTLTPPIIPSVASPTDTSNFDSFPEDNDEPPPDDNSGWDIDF

[2] = tested on: vascular smooth muscle cells in intact cerebral arteries; test: Fluorescence imaging of vascular smooth muscle cells in intact arteries; assay type: cell-based, rat
Procedure, shortened: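 Isolated intact rat cerebral arteries incubated at room temperature in Hepes buffer with the TAMRA-labelled test compound (100 nM, 1 μM or 10 μM) for 20, 40 or 60 min, then washed 3 times. Imaged by confocal scanning laser microscopy at 20× and 40×, with TAMRA excited at 568 nm (krypton–argon laser). Fluorescein-labelled reference peptide (2 μM) with TOTO-3 nuclear stain (488/647 nm excitation) used as reference.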

PKGIα [3] = molecular target: T1, PKGIα; test: FA direct binding assay; details: addition of cGMP in the absence of Mg2+
PKGIα [4] = molecular target: T2, PKGIα (Bos taurus, UniProt P00516); test: FI displacement assay; assay type: binding, bovine
T2 sequence (P00516 1-671): T1 sequence (Q13976 1-671) with T265K, S275N

PKGIα [5] = details: reported in the literature; cited from earlier work
PKGIα [6] = molecular target: T2, PKGIα; test: Radioactive inhibition assay; assay type: biochemical, bovine
PKAc = PKAc (Homo sapiens, UniProt P17612); details: 100 μM ATP and 30 μM TAMRA-Kemptide substrate; logarithm of IC50; cited from earlier work

Nc1ncnc2c1ncn2[C@@H]1O[C@H](COP(=O)(O)OP(=O)([O-])OP(=O)([O-])O)[C@@H](O)[C@H]1O.[Mg+2] [MgATP]
log IC50, PKGIα, FA (displacement) (PKGIα [1]): −2.35 (0.08)

COC(=O)[C@@]1(OC)C[C@H]2O[C@]1(C)n1c3ccccc3c3c4c(c5c6ccccc6n2c5c31)C(=O)N(C)C4 [KT-5823]
displacement of ARC-1059 from its complex with PKGIα (PKGIα [1]; assay format not stated): failed to displace ARC-1059

CN(C)c1ccc2c(-c3ccc(C(=O)NCCCC[C@@H](NC(=O)[C@@H](CCCNC(=N)N)NC(=O)[C@@H](CCCNC(=N)N)NC(=O)[C@@H](CCCNC(=N)N)NC(=O)[C@@H](CCCNC(=N)N)NC(=O)[C@@H](CCCNC(=N)N)NC(=O)[C@@H](CCCNC(=N)N)NC(=O)CCCCCNCCNS(=O)(=O)c4cccc5cnccc45)C(N)=O)cc3C(=O)[O-])c3ccc(=[N+](C)C)cc-3oc2c1 [ARC-1059, H9-Hex-(D-Arg)6-[D-Lys(TAMRA)]-NH2] (Isoquinoline5sulfonyl-[X1][dR][dR][dR][dR][dR][dR][dK](X2)-NH2)
internalization in smooth muscle tissue, concentration dependence ([2]; 100 nM, 1 μM or 10 μM): not well observable at concentrations lower than 1 μM
incubation time after which internalization into tissue cells was observable ([2]; 10 μM, nucleus not yet stained): 20 min
internalization into vascular smooth muscle cells ([2]; intact pial arteries from rat brain, incubation 20, 40 or 60 min at room temperature): internalized into vascular smooth muscle cells
increase of affinity towards PKGIα by addition of cGMP (PKGIα [3]): 8 fold

CSCC[C@H](NC(=O)[C@H](C)NC(=O)[C@H](CC(C)C)NC(=O)[C@H](C)NC(=O)[C@H](CCCCN)NC(=O)[C@H](CCCCN)NC(=O)[C@H](CCCNC(=N)N)NC(=O)[C@H](CCCCN)NC(=O)[C@H](C)NC(=O)[C@H](CCC(N)=O)NC(=O)[C@@H](N)[C@@H](C)O)C(=O)N[C@@H](C)C(N)=O [WW21]
IC50 (PKGIα [4]): 251000 nM

O=S(=O)(NCCNCC=Cc1ccc(Br)cc1)c1cccc2cnccc12 [H89, N-[2-(p-bromocinnamylamino)ethyl]-5-isoquinoline-sulfonamide]
IC50 (PKGIα [1]): 3020 nM
IC50 (PKGIα [4]): 1100 nM
Ki (PKGIα [5]): 480 nM

Nc1ncnc2c1ncn2[C@@H]1O[C@H](COP(=O)(O)OP(=O)(O)OP(=O)(O)O)[C@@H](O)[C@H]1O [ATP]
Km (PKGIα [6]; PKGIα-catalysed phosphorylation): 20 µM
log IC50, PKGIα, FA (displacement) (PKGIα [1]): −2.02 (0.33)

NCCNS(=O)(=O)c1cccc2cnccc12 [H9]
log IC50, PKGIα, Inhibition (PKGIα [6]; 100 μM ATP and 11 μM TQAKRKKSLAMA substrate, presence of cGMP, logarithm of IC50): −6.85 (0.02)
IC50 (PKGIα [6]; read-out: inhibition IC50, 100 μM ATP, 11 μM substrate peptide, presence of cGMP): 141 nM
log IC50, PKAc, Inhibition (PKAc): −5.43 ^b [36]
Ki (PKGIα [5]): 870 nM
